# GASC1 inh: KDM4C (human) demethylase inhibition; Q9H3R0; GST-KDM4C 2-372, H3K9me3 peptide, LANCE TR-FRET; inhibition, % at 12.5 µM; actives 0.15% (n = 96,000); AID 720574;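 active = mean replicate inhibition above about 25%, with at least 55% of replicates also reaching it, limit read from the data, passing the limit was not always enough; inconclusive = only one of those two conditions met; inactive = neither condition met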
# Target sequence (Q9H3R0 2-372 limits assumed): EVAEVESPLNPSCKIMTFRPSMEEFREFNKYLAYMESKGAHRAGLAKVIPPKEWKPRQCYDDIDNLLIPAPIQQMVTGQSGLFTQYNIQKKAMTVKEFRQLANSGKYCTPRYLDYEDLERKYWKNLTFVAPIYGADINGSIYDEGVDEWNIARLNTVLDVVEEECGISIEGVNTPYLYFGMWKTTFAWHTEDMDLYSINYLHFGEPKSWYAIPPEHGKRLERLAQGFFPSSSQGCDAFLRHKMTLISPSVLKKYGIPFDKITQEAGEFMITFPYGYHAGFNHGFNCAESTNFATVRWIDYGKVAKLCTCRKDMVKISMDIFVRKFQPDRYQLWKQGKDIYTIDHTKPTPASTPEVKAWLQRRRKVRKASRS
#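 Compound: one test concentration per compound; Material: GST-GASC-1 enzyme fragment 2-372; Amount: GASC-1 enzyme at 10 nM final in reaction; Also added: H3K9me3 peptide substrate, Fe(II), 2-oxoglutarate; Technique: LANCE TR-FRET; Times: 30 min demethylation and 1 h detection at room temperature.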
# Pf Dd2 growth: blocks growth of Plasmodium falciparum Dd2 parasites. actives 2.3% (n = 94,000). AID 1159554. activity change, % at 10 µM. P. falciparum Dd2 growth, SYBR Green, 72 h; active compounds read low; in the data active = activity change below about -80%; inconclusive = no clear call, values can overlap the other calls
# T cruzi growth-1: T. cruzi proliferation inhibition. T. cruzi beta-gal in NIH3T3, GalScreen luminescence, 90 h. inhibition, % at 8.34 µM. actives 5.9% (n = 77,000). AID 624255;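 active = mean inhibition above about 93%, with at least 55% of replicates each passing it, limit read from the data, passing the limit was not always enough; inconclusive = only one of those two conditions holds; inactive = neither condition holds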
# IDH1 R132H inh: IDH1 R132H (human) inhibition; IDH1 R132H reductase, diaphorase/resazurin fluorescence, 60 min; inhibition, % at 10 µM; actives 0.18% (n = 70,000); AID 624101; in the data active = inhibition above about 34%; inconclusive = no clear call, values can overlap the other calls; inactive = below about 11%;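 also: 0% = DMSO and 100% = no enzyme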
# Target sequence (O75874 whole entry R132H): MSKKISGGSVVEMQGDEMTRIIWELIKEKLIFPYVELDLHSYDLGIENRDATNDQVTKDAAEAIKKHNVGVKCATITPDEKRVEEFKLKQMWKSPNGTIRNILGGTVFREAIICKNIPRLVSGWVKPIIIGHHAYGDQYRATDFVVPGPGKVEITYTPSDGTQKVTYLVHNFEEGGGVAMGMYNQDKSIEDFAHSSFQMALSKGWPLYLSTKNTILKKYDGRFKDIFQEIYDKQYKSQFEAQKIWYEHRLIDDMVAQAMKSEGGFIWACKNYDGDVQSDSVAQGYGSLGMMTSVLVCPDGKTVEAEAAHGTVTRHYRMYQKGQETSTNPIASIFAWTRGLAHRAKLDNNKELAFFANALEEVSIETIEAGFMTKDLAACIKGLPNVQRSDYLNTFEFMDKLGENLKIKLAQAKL
# T cruzi growth-2: blocks T. cruzi growth in NIH3T3 host cells. shares compounds with T cruzi growth-1. T. cruzi beta-gal in NIH3T3, GalScreen luminescence, 90 h. inhibition, % at 8.35 µM. actives 72% (n = 5,600);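 active = mean replicate inhibition above about 95% and at least 55% of replicates individually reaching it, limit read from the data; inconclusive = only one of the two criteria is met; inactive = neither criterion is met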
# T cruzi growth-3: Trypanosoma cruzi proliferation inhibition. shares compounds with T cruzi growth-1. T. cruzi beta-gal in NIH3T3, GalScreen luminescence, 90 h. inhibition, % at 2.09 µM. actives 21% (n = 5,600);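 active = mean inhibition above about 95%, with at least 55% of replicates also reaching it, limit read from the data; inconclusive = meets just one of the two conditions; inactive = meets neither condition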;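 also: plate controls were neutral control median for no effect and positive control median for full effect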
# NIH3T3 tox: cytotoxicity in mouse NIH/3T3 fibroblasts | shares compounds with T cruzi growth-1 | NIH/3T3 viability, CellTiter-Glo ATP luminescence, 90 h | cytotoxicity (signal decrease), % at 8.35 µM | actives 14% (n = 5,600) | AID 651742;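 active = mean signal decrease across replicates above about 35% based on untreated-well scatter, with enough replicates individually passing, limit read from the data; inconclusive = no rule stated though some were filed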;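 also: 0% = median of neutral control wells and 100% = median of positive control wells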
# NIH3T3 tox 2: kills mouse NIH/3T3 fibroblasts. shares compounds with T cruzi growth-1. NIH/3T3 viability, CellTiter-Glo ATP luminescence, 90 h. inhibition, % at 24.9 µM. actives 56% (n = 5,600). AID 651744;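 active = mean loss of cell viability signal at or above a set limit, and enough replicates individually reaching it; inconclusive = meets only the mean limit or only the replicate share; inactive = meets neither condition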;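 also: 0% = median of neutral control wells and 100% = median of positive control wells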
# Starred values were filed as active, the others as inactive; ? = inconclusive; nt = not tested or not shown; ! = not confirmed by another sample. Rows were chosen to be rich in hits. Some 5.8% of all compounds tested hit in one or more screens of this group.
SMILES,GASC1 inh,Pf Dd2 growth,T cruzi growth-1,IDH1 R132H inh,T cruzi growth-2,T cruzi growth-3,NIH3T3 tox,NIH3T3 tox 2
C[C@H]1CN([C@@H](C)CO)S(=O)(=O)c2ccc(C#Cc3ccc(F)cc3)cc2O[C@@H]1CN(C)S(=O)(=O)c1cn(C)cn1,nt,-63.4,122.0*,-0.4,102.9*,100.9*,46.5*,49.4*
O=C(CSc1nnc(NC(=O)c2ccc(Cl)c(Cl)c2)s1)Nc1ccc(F)c(F)c1F,nt,nt,nt,-1.8,nt,nt,nt,nt
O=C(C[C@@H]1CC[C@@H]2[C@H](COC[C@H](O)CN2S(=O)(=O)c2cccc(Cl)c2)O1)Nc1ccc(-c2ccccc2)cc1,-0.2,-35.0,110.3*,nt,93.2,111.3*,36.4*,75.4*
Cc1cc(C)c(OCC(=O)Nc2ccc3oc(-c4cncc(Br)c4)nc3c2)c(Cl)c1,nt,nt,nt,-0.3,nt,nt,nt,nt
CN(C)C(=O)c1ccc(-c2ccc([C@H]3[C@@H](CO)N4CCCCN(S(C)(=O)=O)C[C@@H]34)cc2)cc1,-1.0,24.1,98.2*,nt,44.4,2.9,-1.1,5.2
CCCC#Cc1ccc2c(c1)O[C@H](CN(C)S(=O)(=O)c1cccc(F)c1)[C@@H](C)CN([C@H](C)CO)S2(=O)=O,-0.3,-2.0,122.4*,0.6,101.4*,106.2*,-3.0,24.5*
C[C@@H]1CN([C@H](C)CO)C(=O)c2cc(/C=C/c3ccccc3)cnc2O[C@@H]1CN(C)C(=O)C1CCCCC1,-0.1,-71.2,29.7,nt,nt,nt,nt,nt
C[C@H](CO)N1C[C@H](C)[C@H](CN(C)S(=O)(=O)c2ccccc2)OCCCC[C@H](C)Oc2ccc(NC(=O)Nc3ccc(C(F)(F)F)cc3)cc2C1=O,-0.4,-56.6,104.1*,0.1,105.2*,109.0*,1.5,22.6
CCCC#Cc1ccc2c(c1)O[C@H](CN(C)Cc1ccccc1)[C@@H](C)CN([C@@H](C)CO)S2(=O)=O,-0.9,-22.1,nt,0.7,nt,nt,nt,nt
C[C@@H]1CCCCO[C@@H](CN(C)C(=O)CCCN(C)C)[C@@H](C)CN([C@H](C)CO)C(=O)c2cc(N(C)C)ccc2O1,0.2,13.6,108.1*!,0.0,54.7,1.0,7.6,9.0
Cc1cccc(NC(=O)CSc2nnc(-c3cccs3)n2-c2ccccc2)c1C,nt,nt,nt,0.0,nt,nt,nt,nt
CS(=O)(=O)N1CCCCN2[C@@H](CO)[C@H](c3ccc(C4=CCCC4)cc3)[C@@H]2C1,-0.5,23.9,?,nt,92.4,35.1,2.5,9.1
COc1ccc(CN(C)C[C@H]2OCCCC[C@H](C)Oc3ccc(NC(=O)Nc4ccccc4)cc3C(=O)N([C@@H](C)CO)C[C@@H]2C)cc1,-1.9,25.0,106.3,nt,nt,nt,nt,nt
Cc1cc(Br)c(NC(=O)CSc2ncn(-c3ccccc3)n2)cc1C,nt,nt,nt,0.5,nt,nt,nt,nt
COc1ccc(S(=O)(=O)Nc2ccc3c(c2)C(=O)N([C@@H](C)CO)C[C@@H](C)[C@H](CN(C)Cc2ccc(Cl)c(Cl)c2)O3)cc1,1.0,-21.8,120.9*,-0.3,95.8*,67.8,39.9*,105.2*
O=[N+]([O-])c1cc(C(F)(F)F)ccc1N(CCO)CCO,nt,nt,nt,0.7,nt,nt,nt,nt
COc1cccc(NC(=O)N[C@@H]2C=C[C@H](CC(=O)N3CCCCC3)O[C@@H]2CO)c1,0.6,7.2,nt,nt,nt,nt,nt,nt
N#C[C@@H]1[C@H](c2ccc(C3=CCCC3)cc2)[C@H](CO)N1C(=O)C1CCC1,-0.2,-2.5,102.6*,nt,109.5*,31.0,-8.1,2.2
C[C@@H]1CN([C@H](C)CO)S(=O)(=O)c2ccc(C#CCN(C)C)cc2O[C@H]1CN(C)C(=O)C1CCC1,1.0,-7.4,100.2*,-3.9,?,100.4*,-1.1,2.5
COCC(=O)N1[C@H](CO)[C@@H](c2ccc(C3=CCCCC3)cc2)[C@@H]1C#N,-3.6,19.9,?,nt,108.5*,2.1,7.1,6.8
C[C@H](CO)N1C[C@H](C)[C@@H](CN(C)C(=O)Nc2ccc(F)cc2)Oc2cc(-c3ccncc3)ccc2S1(=O)=O,0.0,-32.2,93.3,-1.2,nt,nt,nt,nt
OC[C@H]1Nc2ccc(C#Cc3ccccc3)cc2[C@@H]2[C@H]1CCN2Cc1nccs1,0.4,-46.6,97.9*,nt,97.4*,100.6*,-2.6,104.0*
COC(=O)CCCCCCC(=O)N/N=C/c1ccc(CO)o1,nt,nt,nt,0.1,nt,nt,nt,nt
C[C@H]1CN([C@@H](C)CO)S(=O)(=O)c2ccc(-c3ccc(F)cc3)cc2O[C@H]1CN(C)C(=O)C1CCCCC1,-0.6,-49.0,112.0*,0.2,96.4*,56.9,20.7,101.3*
CCc1cnc(N2[C@H](C#N)[C@H](c3ccccc3)[C@H]2CO)s1,-0.5,26.5,-6.9,nt,nt,nt,nt,nt
SMILES,GASC1 inh,Pf Dd2 growth,T cruzi growth-1,IDH1 R132H inh,T cruzi growth-2,T cruzi growth-3,NIH3T3 tox,NIH3T3 tox 2
C[C@H]1CCCCO[C@@H](CN(C)C(=O)Nc2ccc(F)cc2)[C@@H](C)CN([C@@H](C)CO)C(=O)c2cc(NC(=O)C3CCCCC3)ccc2O1,-3.1,-63.5,72.2,-2.7,nt,nt,nt,nt
CCCC#Cc1ccc2c(c1)O[C@H](CN(C)C(=O)c1ccccc1)[C@@H](C)CN([C@@H](C)CO)S2(=O)=O,0.2,-40.6,111.6*,-0.4,103.6*,60.2,20.6,35.2*
Cc1ccc(-c2ccc([C@@H]3[C@H]4CN(C(=O)Nc5ccccc5)CCCCN4[C@H]3CO)cc2)cc1,1.2,6.9,?,nt,?,95.0,33.2,103.4*
Cc1ccc(-c2ccc([C@H]3[C@H](CO)N4CCCCN(S(=O)(=O)c5cccc(C)c5)C[C@@H]34)cc2)cc1,nt,-49.4,55.2,nt,nt,nt,nt,nt
CC(C)C#Cc1ccc2c(c1)O[C@H](CN(C)Cc1cccnc1)[C@H](C)CN([C@@H](C)CO)S2(=O)=O,2.0,-28.5,104.0*,2.2,98.0*,55.6,?,65.3*
OC[C@H]1[C@H](c2ccc(C#Cc3cccnc3)cc2)[C@@H]2CN(Cc3ccccc3F)CCCCN12,-0.2,-71.4,112.0*,nt,111.0*,51.9,28.2,103.3*
C[C@@H]1CN([C@@H](C)CO)S(=O)(=O)c2ccc(-c3ccncc3)cc2O[C@@H]1CN(C)Cc1ccc(Oc2ccccc2)cc1,0.8,-83.6*,?,0.2,98.7*,107.8*,73.7*,74.4*
C[C@H]1CN([C@@H](C)CO)C(=O)c2cccc(NC(=O)Nc3ccc4c(c3)OCO4)c2O[C@H]1CN(C)Cc1ccc(C(=O)Nc2ccccc2N)cc1,5.3,-78.0,110.0,nt,nt,nt,nt,nt
C[C@@H]1CN([C@@H](C)CO)S(=O)(=O)c2ccc(C3=CCCC3)cc2O[C@@H]1CN(C)Cc1cccnc1,-1.2,-15.1,99.6*,nt,?,32.9,?,46.1*

# Compound activity (PubChem)
